{"source": "PubChem BioAssay AID1453", "about": "(NMMLSC, 2008)", "target": "Broad substrate specificity ATP-binding cassette transporter ABCG2 (Homo sapiens) (UniProt Q9UNQ0)", "sequence (Q9UNQ0 whole entry, looked up)": "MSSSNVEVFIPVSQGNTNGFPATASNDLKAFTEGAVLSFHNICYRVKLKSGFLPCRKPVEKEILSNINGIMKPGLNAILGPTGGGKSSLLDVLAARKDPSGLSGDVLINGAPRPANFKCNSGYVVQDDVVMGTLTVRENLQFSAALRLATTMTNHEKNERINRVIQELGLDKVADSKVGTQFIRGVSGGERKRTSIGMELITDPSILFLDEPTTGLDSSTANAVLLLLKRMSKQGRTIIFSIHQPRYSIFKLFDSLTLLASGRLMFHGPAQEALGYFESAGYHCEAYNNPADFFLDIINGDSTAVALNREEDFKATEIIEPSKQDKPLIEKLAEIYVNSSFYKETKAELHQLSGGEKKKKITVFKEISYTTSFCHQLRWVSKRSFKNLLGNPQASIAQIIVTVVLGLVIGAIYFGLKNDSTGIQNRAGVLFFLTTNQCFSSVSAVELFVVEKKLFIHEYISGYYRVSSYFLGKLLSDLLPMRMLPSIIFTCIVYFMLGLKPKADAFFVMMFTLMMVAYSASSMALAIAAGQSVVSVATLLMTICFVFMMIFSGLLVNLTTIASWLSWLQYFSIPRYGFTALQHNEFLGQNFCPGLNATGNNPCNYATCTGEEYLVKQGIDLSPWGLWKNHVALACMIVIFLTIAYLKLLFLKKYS", "test": "ABCG2 efflux pump inhibitors, confirmation, single point, IgMXP3 cells, ABCB1 counter-screen paired (AID 1453);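 also: 0% = DMSO wells and 100% = nicardipine pump inhibitor wells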", "details": "JC-1 efflux, flow cytometry, at 6.6 µM, active compounds read high", "outline": "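Assay system: ABCG2-expressing IgMXP3 cells / Input: 3 million cells per mL final in well / Compound dosing: 6.6 µM single dose / Schedule: 10 min exposure at 25 °C / Measured by: high-throughput flow cytometry, JC-1 green median fluorescence, 530 ± 20 nm / Read-out basis: percent efflux inhibition scaled between DMSO and nicardipine, autofluorescence-corrected / Controls: nicardipine high, DMSO low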", "note": "Some of the results follow. A number with no mark means an inactive call.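 The calls were made as follows: active = inhibition above 50%; inactive = the rest.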"}
{"smiles": "COC(=O)COc1cc(C)cc2oc(=O)c3c(c12)CCCC3", "values": [{"measurement": "inhibition", "result": 22.6, "unit": "%"}]}
